TAAR1 antagonist: human TAAR1 antagonism | Q96RJ0 | CHO RD-HGA16 TAAR1, Fluo-8 calcium fluorescence, antagonist | hit rate 1.5% among 360,000 | inhibition, % at 3 µM;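 active means inhibition above a per-plate cutoff, the mean inhibition of test compounds on that plate plus 3 SD, cut at about 49% in these data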
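test system = CHO RD-HGA16 cells bearing hTAAR1 | replication = singlicate | controls = DMSO-only wells and EC80 β-PEA-stimulated wells | reagent = EC80 β-phenethylamine stimulus | read-out basis = percent inhibition of PEA-evoked calcium signal, max/basal emission ratio | schedule = seeding 17-24 h prior, 75-min 37 °C, 30-min RT dye loading | signal = kinetic Fluo-8 calcium fluorescence measurement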
NTR1 agonist: NTR1 (human) agonism. P30989. hit rate 0.17% among 330,000. NTR1-U2OS beta-arrestin-GFP spot imaging, agonist mode. AID 493036. activation, % at 20 µM;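 active means activation at or above 40% of the spot to cytoplasm intensity ratio, with at least 20 cells analyzed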
Target sequence (P30989 whole entry, looked up): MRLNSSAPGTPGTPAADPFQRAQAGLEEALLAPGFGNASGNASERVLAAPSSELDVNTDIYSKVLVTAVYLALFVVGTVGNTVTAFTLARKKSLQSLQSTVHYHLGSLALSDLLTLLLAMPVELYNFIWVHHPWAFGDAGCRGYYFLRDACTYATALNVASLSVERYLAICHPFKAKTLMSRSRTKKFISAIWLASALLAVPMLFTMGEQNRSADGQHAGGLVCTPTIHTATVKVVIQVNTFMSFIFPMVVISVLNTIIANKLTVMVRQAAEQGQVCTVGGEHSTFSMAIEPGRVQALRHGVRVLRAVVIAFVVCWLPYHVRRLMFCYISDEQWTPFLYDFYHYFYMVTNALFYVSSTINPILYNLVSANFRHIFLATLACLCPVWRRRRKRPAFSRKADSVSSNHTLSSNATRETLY
CHO parental Ca: counter-screen: ATP calcium response change in parental CHO cells | inhibition, % at 5.6 µM | parental CHO-K1, ATP-induced calcium, Fluo-8 fluorescence | AID 463079 | hit rate 0.63% among 330,000;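 active means inhibition above that plate's mean sample inhibition plus 3 SD, cut at about 26% in these data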
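material = parental CHO cells | also added = ATP as calcium-mobilizing challenge | dosing = single point at 5.6 µM | detection = intracellular calcium via Fluo-8 no-wash fluorescent dye | read-out = % inhibition | benchmarks = low control ATP plus DMSO, high control DMSO only | repeats = one well per compound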
OX1R antag-1: blocks the human orexin 1 receptor | O43613 | OX1R-expressing cells, FRET antagonist read-out | inhibition, % at 6.6 µM | hit rate 1.8% among 330,000 | AID 485270; in the data active means inhibition mostly above about 38%, no sharp cut-off; inactive means mostly below about 40%
OX1R antag-2: human HCRTR1 antagonism. CHO/OX1R cells, Fluo-8 calcium fluorescence, orexin A. hit rate 0.43% among 330,000. O43613. inhibition, % at 5 µM;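 active means inhibition above its plate's threshold, mean inhibition of all tested compounds on the plate plus 3 SD, cut at about 37% in these data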
TAAR1 ag: agonists of human TAAR1 | Q96RJ0 | CHO RD-HGA16 TAAR1, Fluo-8 calcium fluorescence; vehicle wells 0%, saturating PEA agonist 100% | activation, % at 3 µM | hit rate 0.99% among 360,000 | AID 624467;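 active means activation above the mean activation of all test compounds in the run plus 3 SD, cut at about 38% in these data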
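test system = CHO RD-HGA16 cells carrying human TAAR1 plus Gα16 | schedule = 17-24 h seeding, 75 min 37 °C dye, 30 min RT | compound dosing = 3 µM single concentration | control set = DMSO and PEA EC100 | replicates = n 1 | signal = Fluo-8 fluorescence, 5 s baseline then 140 s kinetic read | measure = percent activation vs PEA EC100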
Hits are given with their value; - = inactive; . = not tested or not shown. Most compounds without a hit are left out; they make up all but 4% or so of the library.

SMILES	TAAR1 antagonist	NTR1 agonist	CHO parental Ca	OX1R antag-1	OX1R antag-2	TAAR1 ag
COc1ccc(NC(=O)/C(Cl)=C(/Cl)S(=O)Cc2ccc(Cl)cc2)cn1 (stereo not given)	52	-	.	.	.	-
CC(=O)Nc1ccc(NC(=O)c2cc([N+](=O)[O-])cc([N+](=O)[O-])c2)cc1	-	-	-	57	-	-
C[C@@H]1ON(C)[C@H]2C[C@H]3c4cc(Nc5ccccc5)ccc4CCN3C[C@@H]12	-	.	.	.	.	-
CCCCCCCCN1C(=O)[C@@H](CC(=O)NCCCCc2ccccc2)C[C@@]2(C(=O)OC)C1=C[C@H](C1CCCC1)O[C@@H]2C	-	.	.	.	.	-
O=C(NCc1ccco1)c1ccc(Cl)c(S(=O)(=O)Nc2ccccc2)c1	-	-	-	-	-	-
N#C/C(=C\c1ccc(N2CCOCC2)o1)C(=O)NCCc1ccccc1	-	-	-	-	-	40.6
COc1cccc(CC(=O)OC(C)C(=O)Nc2ncc(Cl)cc2Cl)c1 (stereo not given)	-	-	-	-	-	-
O=C(COC(=O)c1cc(=O)c2ccccc2o1)Nc1ccc2ccccc2c1	-	-	-	-	-	40
O=C(CN(C(=O)Cn1nnc(-c2ccc(F)cc2)n1)c1cccc(F)c1)NC1CCCC1	-	-	-	-	-	-
COc1cc(NS(=O)(=O)c2ccc(C)cc2C)cc(OC)c1OC	-	-	50.6	-	-	-
COCc1cc(N2CCNC[C@H]2C)ccc1N1CCS(=O)(=O)CC1	-	.	.	.	.	-
Cc1ccc(C(=O)NC(=S)NCc2ccccc2)cc1	-	-	-	-	-	-
O=C(c1nn2c(C(F)(F)F)cc(-c3ccc(F)cc3)nc2c1Cl)N1CCOCC1	-	-	-	-	-	-
CC(=O)Nc1cccc(NC(=O)CSc2nnc3ccc(-c4cccnc4)nn23)c1	-	-	-	75	-	-
COc1cc(/C=N/N2C(=O)CSC2=S)cc(Br)c1O	-	.	.	.	.	62.3
CC(OC(=O)c1cccc(-n2cnnn2)c1)C(=O)Nc1ccc(F)c(F)c1F (stereo not given)	-	.	.	.	.	-
CCCCc1c(-c2ccccc2OC)ncn1Cc1c(F)cccc1F	-	.	.	.	.	-
COc1ccc(/C=N/NC(=O)Cc2n[nH]c(=O)[nH]c2=O)cc1	-	-	-	-	-	-
CNC(=O)Nc1cccc(C(F)(F)F)c1	-	-	-	-	-	-
COc1ccc(S(=O)(=O)Cc2ccc(C(=O)N3CCN(Cc4ccccc4)CC3)o2)cc1	-	-	-	-	-	-
Cc1cccc(-c2nc(CSCC(=O)N3CCN(c4ccccn4)CC3)c(C)o2)c1	-	-	-	44.7	-	-
COc1ccc(N(C)S(=O)(=O)c2cccc(C(=O)OCC(=O)N(C)c3ccccc3)c2)cc1	56	-	-	-	-	-
CCOCCCNC1=C(Cl)C(=O)c2ccccc2C1=O	-	-	-	71	-	-
Cn1nnc2ccccc2c1=O	-	-	-	-	-	-
CCN(CC)S(=O)(=O)c1cc(NC(=O)c2cc([N+](=O)[O-])ccc2N2CCOCC2)ccc1C	-	-	-	-	-	-
SMILES	TAAR1 antagonist	NTR1 agonist	CHO parental Ca	OX1R antag-1	OX1R antag-2	TAAR1 ag
O=C(NCCC(=O)N1CCN(c2ccccn2)CC1)c1ccc(Cl)cc1	-	-	-	-	-	-
c1cncc(CSc2nnc3ccc(-c4ccncc4)nn23)c1	-	-	-	39	-	-
COc1ccc(N(Cc2cc3cc(OC)ccc3[nH]c2=O)S(=O)(=O)c2ccc(NC(C)=O)cc2)cc1	57.7	-	-	-	-	-
CN(Cc1nc2ccccc2c(=O)[nH]1)C(=O)c1ccccc1OCc1ccc(Cl)cc1	-	-	-	56	-	-
CC(C)c1ccc(CNc2ccc([N+](=O)[O-])cn2)cc1	-	-	-	-	-	-
C/C(=N\Nc1ccc([N+](=O)[O-])cc1)c1ccc(O)cc1	55	-	-	-	-	-
O=C(CN1C(=O)CSc2ccc(S(=O)(=O)N3CCOCC3)cc21)NCc1ccc(Cl)cc1	-	-	-	48.3	-	-
O=C(Cn1ncc2ccccc21)N1CCN(c2cccc(C(F)(F)F)c2)CC1	-	-	-	-	-	44
Cc1csc(=O)n1CCC(=O)OCc1nnc(-c2ccccc2)o1	-	-	-	-	-	-
Cc1cc(=O)oc2cc(NC(=O)c3c(Cl)cnn3C)ccc12	-	-	-	61	-	-
O=C(O)C1CCCC[C@H]1C(=O)Nc1ncc([N+](=O)[O-])s1 (stereo not given in full)	-	-	-	66	-	-
O=C(COC(=O)c1ccc(O)cc1)Nc1ccccc1-c1ccccc1	61	-	43	-	-	-
COc1ccc(/C=N/NC(=O)CCn2c3ccccc3c3ccccc32)cc1OC	-	-	-	59	-	-
CC(=O)Nc1ccc2nc(-c3ccncc3)[nH]c2c1	-	-	-	-	-	-
CCCCN(C(=O)c1oc2ccc(OCC)cc2c1C)c1c(N)n(CC(C)C)c(=O)[nH]c1=O	-	-	-	-	-	-
COc1cc(/C=C2\S/C(=N/S(=O)(=O)c3ccc(C)cc3)NC2=O)c([N+](=O)[O-])cc1OC	-	-	-	39	-	-
O=c1c2ccccc2nc2c3ccccc3c(NCc3cccnc3)nn12	-	-	-	-	-	-
Cc1cccn2c(=O)c3cc(C(=O)NC4CCCC4)c(=N)n(CC4CCCO4)c3nc12 (stereo not given)	-	-	-	55	-	-
CCCCCCN1CCN(C2CN(Cc3cn(Cc4ccc(C(F)(F)F)cc4)nn3)S(=O)(=O)C2)CC1 (stereo not given)	-	.	.	.	.	-
C=CCN(CC=C)C(=O)CN1C(=O)NC(c2ccccc2)(c2ccccc2)C1=O	-	-	-	-	-	-
COc1cccc(-c2ccc(C#N)c(SCC(=O)NCCc3cccc(Cl)c3)n2)c1	72.1	-	-	-	-	-
CCCCCCCCCCCCCCCC[N+](C)(C)CCl	63	.	.	.	.	-
Cc1ccc(N/C(SCc2ccccc2C)=C(/C#N)C(=O)NCc2ccco2)cc1C	64	-	-	-	-	-
O=C(c1ccccc1)C(O)C(c1ccccc1)N1CCOCC1 (stereo not given)	-	-	-	-	-	-
O=C(NN=C1c2ccccc2-c2ccccc21)c1ccccn1	.	-	-	75	85	.
SMILES	TAAR1 antagonist	NTR1 agonist	CHO parental Ca	OX1R antag-1	OX1R antag-2	TAAR1 ag
COc1ccccc1CCNC(=O)c1ccoc1C	-	-	-	-	-	40
O=C(Nc1ccccc1Cl)C1CCCN(S(=O)(=O)c2ccc(-n3cnnn3)cc2)C1 (stereo not given)	-	-	-	-	-	-
COc1ccc(NC(=O)Nc2cccc(C(F)(F)F)c2)cn1	-	-	41	-	47	-
COc1ccccc1-c1cccc2[nH]c3c(c12)CCN1C(=O)[C@H]2[C@H](C)ON(C)[C@H]2C[C@@H]31	-	.	.	.	.	-
O=C(NC(Cc1ccc(F)cc1)C(=O)O)c1ccccc1 (stereo not given)	-	-	-	-	-	-
CC(C)N1CCC2(CC1)N=C(c1ccc3c(c1)OCO3)CC(c1cc(Cl)ccc1O)N2 (stereo not given)	-	-	-	87	68	-
CC(S(=O)(=O)c1ccccc1)S(=O)(=O)c1ccccc1	-	.	.	.	.	-
CSc1ccc(S(=O)(=O)NCC(=O)OCCOc2ccccc2)cc1[N+](=O)[O-]	-	-	-	54	-	-
CSc1ccc(C(=O)NCC2CCN(C(=O)C(=O)c3cc4ccccc4o3)CC2)cc1	-	.	.	.	.	-

Source: PubChem BioAssay (several laboratories)
